Assay results of several laboratories.
Each line is one published result; the experiments were not run side by side.
Target: Casein kinase I isoform gamma-1 (CSNK1G1, Homo sapiens, UniProt Q9HCP0)

Structure (SMILES)	observed	mode	technique	tested at	endpoint	value
Cc1nn(C)cc1-c1nc2c(N3CCN(Cc4ccc(Cl)cc4)CC3)c(Cl)cnc2[nH]1	binding	–	competition with immobilised ligand	1 µM	remaining binding	100%
C#Cc1n[nH]c2c(-c3cn(C(C)c4ccccn4)c(=O)[nH]c3=O)cc(F)cc12 (stereo not drawn)	enzyme activity	inhibitor	–	1 µM	inhibition	5.4%
COc1cc(Nc2ncc(F)c(Nc3ccc4c(n3)NC(=O)C(C)(C)O4)n2)cc(OC)c1OC	binding	–	competition with immobilised ligand	10 µM	inhibition	0%
COc1ncccc1-c1cnn2ccc(N3CCN(C(=O)OC(C)C)CC3)nc12	binding	–	competition with immobilised ligand	1 µM	remaining binding	77%
Cn1cc(-c2cccc(N3CCc4c(sc5c4CC(C)(C)C5)C3=O)c2CO)cc(Nc2ccncn2)c1=O	enzyme activity	inhibitor	–	1 µM	inhibition	5%
Nc1ncc(-c2nc(N3CCOCC3)nc(N3CCOCC3)n2)c(C(F)F)n1	binding	–	competition with immobilised ligand	10 µM	remaining binding	79%
Cn1cncc1[C@@](O)(COc1ccc(C#N)cc1-c1ccc(OC(F)(F)F)cc1)c1ccc(C#N)cc1	cell-free assay	–	competition with immobilised ligand	1 µM	remaining binding	91%
C#Cc1n[nH]c2c(-c3cn([C@@H](C)c4ccccc4)c(=O)[nH]c3=O)cc(F)cc12	enzyme activity	inhibitor	–	0.1 µM	inhibition	6.6%
CC(C)(C)c1cc(C=C(C#N)C#N)cc(Br)c1O	enzyme activity	inhibitor	–	0.5 µM	remaining activity	106%
Cn1cc(-c2cc(F)cc(N3CCn4c(cc5c4CCCC5)C3=O)c2CO)cc(Nc2ccc(N3CCN(C4COC4)CC3)cn2)c1=O	enzyme activity	inhibitor	–	0.1 µM	inhibition	1%
O=c1[nH]c2ccccc2n1C1CCN(Cc2ccc(-c3[nH]c4cc5ncnc5cc4nc3-c3ccccc3)cc2)CC1	cell-free assay	–	–	0.5 µM	remaining signal	99.3%
N#CC1(c2ccccn2)CCN(Cc2cc(C(=O)O)c(=O)n3ccccc23)CC1	cell-free assay	–	competition with immobilised ligand	1 µM	remaining binding	100%
